The values below come from ChEMBL document CHEMBL4406806, “Design, Synthesis, and Characterization of Ogerin-Based Positive Allosteric Modulators for G Protein-Coupled Receptor 68 (GPR68)” (J Med Chem, 2019).

Data set [1] can be described thus: Drug uptake in Swiss albino mouse brain at 25 mg/kg, ip administered as single dose measured up to 2 hrs. Format: ADME, organism-based. The following applies: in vivo.
Data set [2] deals with T1, 5-hydroxytryptamine receptor 2B (Homo sapiens, UniProt P41595). Kind of data set: Agonist activity at human 5HT2B receptor expressed in Flp-In-HEK cells co-expressing Gq assessed as stimulation of calcium mobilization measured for 2 mins by fluo-4 calcium dye-based FLIPR assay. Format: functional, cell-based. The gist of the method: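 HEK293 cells stably expressing 5-HT2B, seeded overnight (16–20 h) on poly-L-Lys in DMEM + 1% dFBS. Fluo-4 Direct dye loaded for 1 h at 37 °C in HBSS/20 mM HEPES/2.5 mM probenecid, pH 7.40. Drug diluted in buffer with 1 mg/mL BSA and 0.1 mg/mL ascorbic acid. Fluorescence read for 2 min; peak fold of basal within the first minute.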
(A change in cytosolic calcium serves as a functional read-out for many receptors and channels.)

For data set [3], the target named is Melatonin receptor type 1A (Homo sapiens, UniProt P48039). As to the kind of experiment: Agonist activity at human MT1 receptor expressed in HTLA cells assessed as stimulation of beta-arrestin recruitment incubated for 16 to 20 hrs by bright-glo luminescence assay. The data set is classed as cell-based. The essentials:
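Tango arrestin assay in HTLA cells transfected with receptor DNA overnight in DMEM + 10% FBS, then replated on poly-L-Lys in DMEM + 1% dFBS. Drugs added 6 h later and incubated overnight (16–20 h). Medium removed, Bright-Glo added, luminescence counted.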
Background: Recruitment of arrestin is a read-out of receptor activation apart from second messengers.

The target in data set [4] is G-prodeshotein coupled receptor 4 (Homo sapiens) (UniProt P46093). Kind of data set: Positive allosteric modulation of human GPR4 expressed in HEK293T cells co-expressing Gs assessed as stimulation of proton-mediated cAMP production at higher concentration in HBSS buffer containing pH 6.8 to 8.2 HEPES/pH 8.3 to 8.6 TAPS measured after 20 to 30 mins in presence of PDE inhibitor Ro 20-1724 by luciferase-glo reporter gene assay. The data set is classed as functional, cell-based. The essentials: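 Transient co-transfection of HEK293T with receptor and GloSensor plasmids using PEI, overnight, then replated in DMEM + 1% dFBS for 6–24 h. Luciferin 3.5 mM loaded for 1 h at 37 °C in HBSS/20 mM TAPS, pH 8.40. Proton series: Ca/Mg-free HBSS with MES (pH 5.60–6.70), HEPES (6.80–8.20) or TAPS (8.30–8.60), plus 10 μM Ro 20-1724. BSA 1 mg/mL added where solubility required. Luminescence read at 20–30 min. At least six 16-point proton curves across modulator concentrations, quadruplicate, ≥3 independent assays.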
On the technique in general: cAMP levels reflect the balance of adenylyl cyclase and phosphodiesterase activity.

Data set [5] deals with T1, 5-hydroxytryptamine receptor 2B. Kind of data set: Antagonist activity at human 5HT2B receptor expressed in Flp-In-HEK cells co-expressing Gq assessed as inhibition of 5HT-induced stimulation of calcium mobilization preincubated for 10 mins followed by 5HT addition by fluo-4 calcium dye-based FLIPR assay. Format: functional, cell-based.
A short description of data set [6]: Drug uptake in Swiss albino mouse brain at 25 mg/kg, ip administered as single dose measured after 0.5 hrs. Format: ADME, organism-based. The note with it: read-out: Drug uptake.
Data set [7] can be described thus: Toxicity in Swiss albino mouse assessed as effect on clinical parameter at 25 mg/kg, ip administered as single dose. Format: organism-based. The following applies: in vivo.

Structures are written as SMILES. The source made the active and inactive calls. The rule behind the calls is not given here.

Melatonin receptor type 1A, sequence (P48039 whole entry): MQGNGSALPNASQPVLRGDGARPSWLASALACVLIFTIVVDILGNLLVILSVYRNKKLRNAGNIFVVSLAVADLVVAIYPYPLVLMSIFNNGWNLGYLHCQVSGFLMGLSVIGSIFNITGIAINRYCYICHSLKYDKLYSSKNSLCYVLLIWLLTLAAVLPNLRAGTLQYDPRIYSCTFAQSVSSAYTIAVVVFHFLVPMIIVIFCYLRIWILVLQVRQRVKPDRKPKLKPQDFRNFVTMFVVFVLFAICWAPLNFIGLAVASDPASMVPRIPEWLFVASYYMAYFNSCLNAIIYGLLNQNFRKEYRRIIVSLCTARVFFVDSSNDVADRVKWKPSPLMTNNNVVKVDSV
T1 sequence (P41595 whole entry): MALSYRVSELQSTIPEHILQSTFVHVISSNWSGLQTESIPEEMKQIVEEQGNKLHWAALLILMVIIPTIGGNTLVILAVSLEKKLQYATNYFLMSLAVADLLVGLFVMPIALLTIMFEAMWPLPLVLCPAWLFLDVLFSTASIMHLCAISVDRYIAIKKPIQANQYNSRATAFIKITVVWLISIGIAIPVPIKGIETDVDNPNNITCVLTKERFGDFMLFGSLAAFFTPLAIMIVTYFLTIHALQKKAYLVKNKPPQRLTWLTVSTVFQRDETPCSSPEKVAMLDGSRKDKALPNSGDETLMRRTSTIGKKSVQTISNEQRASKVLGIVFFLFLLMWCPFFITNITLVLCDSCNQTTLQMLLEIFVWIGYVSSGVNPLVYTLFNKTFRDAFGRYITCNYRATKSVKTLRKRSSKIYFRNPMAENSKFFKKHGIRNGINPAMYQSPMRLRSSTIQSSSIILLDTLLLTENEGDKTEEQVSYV
G-prodeshotein coupled receptor 4 (Homo sapiens), sequence (P46093 whole entry, looked up): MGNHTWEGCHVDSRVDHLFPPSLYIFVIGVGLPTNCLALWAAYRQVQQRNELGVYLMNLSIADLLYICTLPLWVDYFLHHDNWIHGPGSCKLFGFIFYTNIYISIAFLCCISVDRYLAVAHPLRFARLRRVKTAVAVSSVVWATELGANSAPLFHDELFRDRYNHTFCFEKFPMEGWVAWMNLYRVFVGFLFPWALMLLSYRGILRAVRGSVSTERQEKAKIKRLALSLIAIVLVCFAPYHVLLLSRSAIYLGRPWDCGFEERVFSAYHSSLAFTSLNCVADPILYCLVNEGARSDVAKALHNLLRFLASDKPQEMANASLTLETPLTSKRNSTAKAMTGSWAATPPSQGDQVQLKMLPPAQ

For the compound `Nc1nc(NCc2ccc(Oc3ccccc3)cc2)nc(-c2c(F)cccc2CO)n1`, the Drug uptake result in data set [1] is “Active”. Moreover, the result in data set [2] and in data set [4] was inactive. Moreover, the 50% effective concentration (EC50) (usually the concentration that produces a half-maximal response) in data set [3] was 320 nM. In addition, the Kd (commonly the free concentration of one partner at which half of the binding sites on the other are occupied at equilibrium, for simple one-to-one binding) in data set [3] was found to be 5900 nM. For the same compound, in data set [5], the inhibitory constant (Ki) (in general, a dissociation constant, usually derived from enzyme kinetics or from competition with a known ligand) came to 310 nM. For the same compound, the concentration at 0.5 h in data set [6] was over 10 µM. The Activity result in data set [7] is listed as “Non-Toxic”.
